Screening results: PubChem, Broad Institute
rRNA inh HTS: inhibits bacterial ribosomal RNA function over humanized ribosomes. E. coli WT GFP vs humanized-ribosome RFP mutants, fluorescence, 24 h; stronger effect = lower value; DMSO median 0, no signal -100. actives 1.6% (n = 350,000). GFP signal change (wild-type ribosome), % (concentration not given with the values);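 active means significant combined selectivity score with lowered wild-type GFP, culture density cut under 30%, mutant RFP and density less affected; inactive means any of these conditions unmet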
EWS-Fli inh: inhibitors of EWS/Fli oncoprotein transcriptional activity; A673 NR0B1-luciferase reporter, viability-normalised; inhibition, % at 12.6 µM; actives 0.67% (n = 350,000); AID 651661;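 active means mean inhibition of at least 50% after viability correction, with every replicate also passing that limit; inconclusive means mean reaches 50% but only one of two replicates passes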;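 further: firefly luciferase signal divided by Alamar Blue viability fluorescence both relative to DMSO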
LGR2 antag: blocks bursicon-induced cAMP signaling via Drosophila LGR2; HEK293 LGR2, CRE-luciferase, bursicon-stimulated, 4 h; inhibition, % at 9.99 µM; actives 0.35% (n = 380,000); AID 720647;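 active means drop in luminescence signal, shown as inhibition above about 50% in the replicate tests, limit read from the data, passing the limit was not always enough; inconclusive means probably only some replicates passing the limit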;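 further: agonist challenge used bursicon conditioned medium at about half maximal strength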
E-sel inducer: induces E-selectin expression in human endothelial cells. AID 686992. actives 0.37% (n = 260,000). HUVEC E-selectin immunofluorescence imaging; normalized: neutral wells 0, TNF-alpha wells 100. activation, % at 7.58 µM. P16581;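 active means mean E-selectin-positive cell signal at least 10% of the positive control, reached in at least 60% of replicates, without over 20% cell loss; inconclusive means no rule given, readout overlaps actives, possibly toxicity-flagged; inactive means the rest, including those meeting only one limit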
Target sequence (P16581 whole entry, looked up): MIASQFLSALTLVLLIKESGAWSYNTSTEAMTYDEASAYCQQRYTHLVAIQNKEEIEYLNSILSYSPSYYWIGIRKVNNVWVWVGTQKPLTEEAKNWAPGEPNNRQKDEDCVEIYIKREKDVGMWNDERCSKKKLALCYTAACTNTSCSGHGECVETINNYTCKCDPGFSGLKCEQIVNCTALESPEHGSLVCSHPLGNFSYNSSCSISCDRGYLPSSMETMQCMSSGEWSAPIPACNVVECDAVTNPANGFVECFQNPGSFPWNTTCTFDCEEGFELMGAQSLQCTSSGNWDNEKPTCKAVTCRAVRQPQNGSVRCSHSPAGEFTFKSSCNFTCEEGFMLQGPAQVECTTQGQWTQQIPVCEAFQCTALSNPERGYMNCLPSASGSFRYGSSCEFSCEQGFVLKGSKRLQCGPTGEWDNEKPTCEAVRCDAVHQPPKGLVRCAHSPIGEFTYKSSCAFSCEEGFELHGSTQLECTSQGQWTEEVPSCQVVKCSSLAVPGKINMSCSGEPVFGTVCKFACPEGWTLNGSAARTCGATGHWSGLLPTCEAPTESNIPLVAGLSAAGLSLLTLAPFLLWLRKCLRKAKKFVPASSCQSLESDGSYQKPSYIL
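Read-out: % PE-positive cells | Test system: HUVEC | Doses: One compound dose added by pin transfer | Buffer or medium: EGM-2 over gelatin coat | Signal: Immunofluorescence imaging | Benchmarks: TNF-alpha, DMSO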
DNA binding: DNA binding small molecules; shares compounds with EWS-Fli inh; salmon sperm DNA acridine orange fluorescence polarization; AC35, µM (top dose mostly 68 µM), without a hit: top-dose activity change, negative = DNA binding; actives 2% (n = 640); AID 720586;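 active means fitted curve reaches a 35% signal fall AC35 below twice the sample's top valid tested dose, actives reach about 48 µM in these data; inactive means the rest, including activity in the rising direction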;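 further: lower polarization ratio signals compound binding to DNA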
The depositor's hits bear a star; u = inconclusive; x = not tested or not shown; [ ] = remark or other dose. Most compounds without a hit are left out; they make up all but 2.4% or so of the library.

SMILES | rRNA inh HTS | EWS-Fli inh | LGR2 antag | E-sel inducer | DNA binding
CC1(CCc2ccccc2)NC(=O)N(CC(=O)N2CC(=O)Nc3ccccc32)C1=O (stereo not given) | 2.2 | 62.0* | 2.1 | -0.1 | -5.6%
CC1CCCN(c2nc(NCc3ccco3)nc(N)c2[N+](=O)[O-])C1 (stereo not given) | -30.2 | 8.9 | -31.2 | -2.5 | x
O=C(O)c1ccccc1C(=O)Nc1ccc(Oc2cccc3ccccc23)cc1 | -56.6 | 85.7* | 18.3 | x | -8.5%
CCOc1ccc2nc(NC(=O)CSc3ccc(Cl)cc3)sc2c1 | x | x | x | -0.1 | x
O=C(O)c1ccc(N/N=C/c2ccc3c(c2)OCO3)cc1 | -19.4 | 85.3* | 101.5* | x | 8.9%
COc1ccc2nc(-c3ccc(F)cc3)sc2c1 | -0.6 | 55.0* | 91.8* | 0.6 | -3.6%
N#C[C@H]1[C@@H](c2ccc(C#Cc3cccc(F)c3)cc2)[C@@H](CO)N1C(=O)C1CCC1 | -6.4 | -2.4 | 2.8 | 0.6 | x
C/C(=N\NC(=O)c1n[nH]c2c1CCC2)c1cccs1 | 5.5 | 82.0* | x | 0.6 | 5.4%
COc1cccc(S(=O)(=O)Nc2ccc3c(c2)[C@H]2C[C@H](CC(=O)NCc4ccc(Cl)cc4)O[C@@H](CO)[C@H]2O3)c1 | -31.8 | 3.4 | -0.9 | 0.0 | x
Cc1noc(C)c1NC(=O)Nc1ccc2c(c1)CC(=O)N([C@H](C)CO)C[C@@H](C)[C@@H](CN(C)Cc1ccc(Cl)c(Cl)c1)O2 | -7.1 | 61.2* | -6.8 | -10.5 | -0.1%
COc1ccc(CN2CC3(CCN(C(=O)Cc4ccncc4)CC3)c3c([nH]c4cc(OC)ccc34)[C@@H]2CO)cc1 | -1.9 | -4.2 | 16.3 | 0.0 | x
COc1ccc(NC(=O)Nc2cccc3c2O[C@@H](CN(C)S(=O)(=O)c2ccc(Cl)cc2)[C@@H](C)CN([C@H](C)CO)C3=O)cc1 | x | -19.5 | x | x | x
C[C@@H]1CN([C@@H](C)CO)C(=O)Cc2cc(N(C)C)ccc2O[C@H]1CN(C)Cc1ccc(C(=O)Nc2ccccc2N)cc1 | -1.1 | 59.6* | -16.8 | 0.6 | -2.3%[60 µM]
O=C(O)C[C@H]1C[C@H]2c3cc(NC(=O)C4CCOCC4)ccc3O[C@H]2[C@H](CO)O1 | 2.3 | x | -0.7 | 0.2 | x
c1ccc(CNc2nc(-c3cccnc3)nc3ccccc23)cc1 | -63.7 | 7.3 | -4.0 | 0.0 | x
C[N+]1=C(/C=C/Nc2ccccc2Cl)C(C)(C)c2ccccc21 | x | x | 6.7 | x | x
Cn1nc(C(F)(F)F)c2cc(C(=O)Nc3ccc(F)cc3)sc21 | 1.0 | -2.4 | 4.3 | x | x
CCOC(=O)C1CCN(C(=O)CCc2c(C)nc3cc(-c4ccccc4)nn3c2C)CC1 | -7.4 | 41.3 | -49.3 | 4.1 | x
CCCNC(=O)N(C)C[C@@H]1Oc2cc(-c3ccc(C)cc3)ccc2S(=O)(=O)N([C@@H](C)CO)C[C@H]1C | 0.7 | 3.2 | 15.8 | -2.3 | x
COc1cc(OC)cc(-c2cc3nc(C)c(CCC(=O)O)c(C)n3n2)c1 | -9.4 | 76.8* | 3.8 | 0.2 | 44.4µM*
COc1cc(/C=N/NC2=NCCCCC2)ccc1O | 6.1 | -8.2 | 14.1 | 0.5 | x
O=C1Nc2ccccc2C1=Nc1ccccc1-c1ccccc1 | 3.1 | 54.8* | 2.9 | -0.1 | -4.6%
O=C(/C=C/c1ccc(Cl)cc1Cl)N(Cc1ccc(Cl)cc1)C1CCS(=O)(=O)C1 (stereo not given) | 16.5 | 70.3* | -2.3 | x | -10.4%
Nc1cc2c(cc1Br)[nH]c(=O)c1ccccc12 | -13.4 | 52.2* | x | 5.1 | -2.3%
Nc1nc(=S)c2[nH]cnc2[nH]1 | 5.8 | 61.5* | -16.2 | -0.1 | 2.5%
C[C@H](CO)N1C[C@H](C)[C@H](CN(C)Cc2ccc(C(=O)Nc3ccccc3N)cc2)Oc2ccc(NC(=O)C3CC3)cc2CC1=O | -1.9 | 64.3* | 14.2 | 4.1 | -15.6%
CC(C)(C)c1ccc(/C=N/Nc2ccc(C(=O)O)cc2)cc1 | 0.5 | 67.4* | 58.1* | x | 6.8%
O=C(N/N=C/c1cccs1)c1n[nH]c2c1CCCC2 | -3.2 | 51.9* | 76.1* | 74.6* | -14.3%
O=C(Nc1ccccc1F)N1CCCCN2[C@H](CO)[C@H](c3ccc(/C=C/c4ccccc4)cc3)[C@H]2C1 | -58.0 | 76.1* | 4.4 | -0.3 | -8.0%
CN(C)c1ccc(/C=N/Nc2nc3ccccc3o2)cc1 | 16.1 | 68.2* | 67.1* | 0.5 | -6.5%
